In ChEMBL document CHEMBL1212834, “Pyrido[2,3-b]pyrazines, discovery of TRPV1 antagonists with reduced potential for the formation of reactive metabolites” (Bioorg Med Chem Lett, 2010):
Calls of active or inactive are those of the source. The rule behind the calls is not given here.

Tests used:
[1] = molecular target: Transient receptor potential cation channel subfamily V member 1 (Homo sapiens, UniProt Q8NER1); assay: Antagonist activity at human TRPV1 assessed as inhibition of capsaicin-induced receptor activation by FLIPR assay; type: functional
In short: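 Human TRPV1 activated by capsaicin; inhibition read by FLIPR. IC50 is the mean of ≥3 experiments.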

[2] = molecular target: Transient receptor potential cation channel subfamily V member 1 (Rattus norvegicus, UniProt O35433); type: functional, tissue-based, Sprague-Dawley, Dorsal root ganglion
[3] = Metabolic stability in rat liver microsomes assessed as compound remaining after 10 min; type: ADME, Microsome; conditions: read-out: Stability
[4] = system: Rattus norvegicus; assay: Antiinflammatory activity in Sprague-Dawley rat assessed as inhibition of carrageenan-induced thermal hyperalgesia at 1 mg/kg, po administered 3.5 hrs after carrageenan challenge measured after 5 hrs; type: functional
In short: (§1)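 Rat carrageenan-induced thermal hyperalgesia. Dosed orally as a suspension in 0.5% methocel; % inhibition reported at each dose.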

[5] = system: Rattus norvegicus; assay: Antiinflammatory activity in Sprague-Dawley rat assessed as inhibition of carrageenan-induced thermal hyperalgesia at 3 mg/kg, po administered 3.5 hrs after carrageenan challenge measured after 5 hrs; type: functional; in short: as §1
[6] = system: Rattus norvegicus; assay: Plasma concentration in Sprague-Dawley rat carrageenan-induced thermal hyperalgesia model at 1 mg/kg, po; type: ADME, organism-based; design: dose 1 mg/kg, route oral; conditions: in vivo
In short: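 Plasma sampled immediately after the carrageenan thermal hyperalgesia experiment, following oral dosing as a suspension in 0.5% methocel.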

[7] = system: Rattus norvegicus; assay: Plasma concentration in Sprague-Dawley rat carrageenan-induced thermal hyperalgesia model at 3 mg/kg, po; type: ADME, organism-based; design: dose 3 mg/kg, route oral; conditions: in vivo
In short: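 Rats given compound orally as a suspension in 0.5% methocel in the carrageenan-induced thermal hyperalgesia model. Plasma sampled immediately after the CITH experiment.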

[8] = Inhibition of MAOB
[9] = system: Liver microsomes; assay: Metabolic stability in human liver microsomes assessed per mg of protein after 1 hr
[10] = species: Rattus norvegicus; conditions: 20 mg/kg
[11] = system: Rattus norvegicus; assay: Antiinflammatory activity in Sprague-Dawley rat assessed as inhibition of carrageenan-induced thermal hyperalgesia at 0.3 mg/kg, po administered 3.5 hrs after carrageenan challenge measured after 5 hrs; type: functional; in short: as §1

Sequence of Transient receptor potential cation channel subfamily V member 1 (Homo sapiens, UniProt Q8NER1) (Q8NER1 whole entry): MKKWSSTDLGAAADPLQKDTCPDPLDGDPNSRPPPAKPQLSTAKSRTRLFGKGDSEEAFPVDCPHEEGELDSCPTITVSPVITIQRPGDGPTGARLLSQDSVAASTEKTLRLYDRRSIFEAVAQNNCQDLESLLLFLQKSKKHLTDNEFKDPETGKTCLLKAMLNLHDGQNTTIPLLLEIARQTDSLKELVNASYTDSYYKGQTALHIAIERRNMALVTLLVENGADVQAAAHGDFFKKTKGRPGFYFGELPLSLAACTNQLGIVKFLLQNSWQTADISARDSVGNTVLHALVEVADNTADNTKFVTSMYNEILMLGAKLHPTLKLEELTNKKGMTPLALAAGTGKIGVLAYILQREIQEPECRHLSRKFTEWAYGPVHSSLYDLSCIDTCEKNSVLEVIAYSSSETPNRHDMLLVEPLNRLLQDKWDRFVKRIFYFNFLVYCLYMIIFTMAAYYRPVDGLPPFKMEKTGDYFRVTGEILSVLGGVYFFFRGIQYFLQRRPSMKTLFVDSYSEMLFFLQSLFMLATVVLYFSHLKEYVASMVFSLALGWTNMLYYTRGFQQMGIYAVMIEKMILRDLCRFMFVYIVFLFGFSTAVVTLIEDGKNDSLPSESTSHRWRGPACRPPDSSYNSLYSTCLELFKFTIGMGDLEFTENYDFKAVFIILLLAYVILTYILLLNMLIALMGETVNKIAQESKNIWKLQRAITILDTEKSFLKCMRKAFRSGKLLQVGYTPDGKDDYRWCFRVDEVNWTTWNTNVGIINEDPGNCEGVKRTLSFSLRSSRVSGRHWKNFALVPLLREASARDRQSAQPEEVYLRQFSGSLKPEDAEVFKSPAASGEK
Sequence of Transient receptor potential cation channel subfamily V member 1 (Rattus norvegicus, UniProt O35433) (O35433 whole entry): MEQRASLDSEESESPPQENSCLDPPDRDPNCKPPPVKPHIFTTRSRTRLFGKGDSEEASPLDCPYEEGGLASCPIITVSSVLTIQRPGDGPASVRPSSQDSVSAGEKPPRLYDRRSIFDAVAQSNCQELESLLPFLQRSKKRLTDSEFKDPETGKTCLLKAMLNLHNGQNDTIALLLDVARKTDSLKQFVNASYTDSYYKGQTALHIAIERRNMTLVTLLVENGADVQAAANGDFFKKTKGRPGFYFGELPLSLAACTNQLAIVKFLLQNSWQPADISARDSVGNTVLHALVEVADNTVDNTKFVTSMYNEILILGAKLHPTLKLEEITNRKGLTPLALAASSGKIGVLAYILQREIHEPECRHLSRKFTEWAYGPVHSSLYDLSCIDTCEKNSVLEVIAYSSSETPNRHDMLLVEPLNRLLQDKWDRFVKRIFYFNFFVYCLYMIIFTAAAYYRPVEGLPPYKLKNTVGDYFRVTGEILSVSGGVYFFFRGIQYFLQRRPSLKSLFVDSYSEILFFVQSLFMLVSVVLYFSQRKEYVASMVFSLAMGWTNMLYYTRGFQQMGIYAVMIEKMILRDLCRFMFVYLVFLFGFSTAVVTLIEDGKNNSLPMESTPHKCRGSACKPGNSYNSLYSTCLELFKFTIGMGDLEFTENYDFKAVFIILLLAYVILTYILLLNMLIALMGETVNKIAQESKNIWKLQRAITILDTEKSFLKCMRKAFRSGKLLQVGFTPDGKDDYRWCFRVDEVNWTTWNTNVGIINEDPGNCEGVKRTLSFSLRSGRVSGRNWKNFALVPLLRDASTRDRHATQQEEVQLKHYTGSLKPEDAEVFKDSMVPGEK

SMILES | IC50 [1] [nM] | IC50 [2] | other results
N#Cc1cnc(-c2cnc3c(Nc4ccc(C(F)(F)F)cn4)ccnc3n2)c(C(F)(F)F)c1 | 15 | Not Active | –
FC(F)(F)c1ccc(Nc2ccnc3nc(-c4ncccc4C(F)(F)F)ccc23)nc1 | – | – | IC50 ([2]; read-out: IC50): 3.2 nM; remaining at 10 min [3]: 100%; inhibition in vivo at 1 mg/kg [4]: 66%; inhibition in vivo at 3 mg/kg [5]: 115%; concentration [6]: 300 nM; concentration [7]: 1400 nM; INH [8]: 2.2 nM; Stability [9]: 169 pmol
NC(=O)c1nc(Nc2ccnc3nc(-c4ncccc4C(F)(F)F)ccc23)ncc1C(F)(F)F | 48.7 | Not Active | –
FC(F)(F)c1ccc(Nc2ccnc3nc(-c4ccncc4C(F)(F)F)ccc23)nc1 | 161 | Not Active | –
COc1ccc2cc([C@H](C)C(=O)O)ccc2c1 | – | – | inhibition [10]: Active
FC(F)(F)c1ccc(Nc2ccnc3nc(-c4ncccc4C(F)(F)F)cnc23)nc1 | 0.2 | Not Active | remaining at 10 min [3]: 100%; inhibition in vivo at 3 mg/kg [5]: 134%; inhibition in vivo at 0.3 mg/kg [11]: 85%; Stability [9]: < 5 pmol
FC(F)(F)c1csc(Nc2ccnc3nc(-c4ncccc4C(F)(F)F)ccc23)n1 | 47 | Not Active | –
FC(F)(F)c1cnc(Nc2ccnc3nc(-c4ncccc4C(F)(F)F)ccc23)nc1Cl | 81 | Not Active | –
O=C(O)c1ccnc(-c2ccc3c(Nc4ccc(C(F)(F)F)cn4)ccnc3n2)c1C(F)(F)F | 607 | Not Active | –
O=C(O)c1nc(Nc2ccnc3nc(-c4ncccc4C(F)(F)F)ccc23)ncc1C(F)(F)F | 1450 | Not Active | –
FC(F)(F)c1ccc(Nc2ccnc3nc(-c4ncsc4C(F)(F)F)ccc23)nc1 | 12 | Not Active | remaining at 10 min [3]: 100%; Stability [9]: 356 pmol
FC(F)(F)c1cnc(Nc2ccnc3nc(-c4ncccc4C(F)(F)F)ccc23)nc1 | 4.4 | – | IC50 ([2]; read-out: IC50): 4.6 nM; remaining at 10 min [3]: 100%; inhibition in vivo at 3 mg/kg [5]: 78%; Stability [9]: 204 pmol
C[C@@H]1CN(c2ncccc2C(F)(F)F)CCN1C(=O)Nc1ccc(C(F)(F)F)cc1 | – | – | INH [8]: 17 nM

The next lines start with results.

IC50 [1] [nM] | IC50 [2] | SMILES | other results
30 | Not Active | FC(F)(F)c1ccc(Nc2ccnc3nc(-c4ncc(Br)cc4C(F)(F)F)cnc23)nc1 | –
13 | Not Active | NC(=O)c1ccnc(-c2ccc3c(Nc4ccc(C(F)(F)F)cn4)ccnc3n2)c1C(F)(F)F | –
27 | Not Active | O=C(O)c1cnc(-c2cnc3c(Nc4ccc(C(F)(F)F)cn4)ccnc3n2)c(C(F)(F)F)c1 | –
5.5 | – | FC(F)(F)c1cnc(Nc2ccnc3nc(-c4ncccc4C(F)(F)F)ccc23)cn1 | IC50 ([2]; read-out: IC50): 6.3 nM
25.4 | Not Active | N#Cc1nc(Nc2ccnc3nc(-c4ncccc4C(F)(F)F)ccc23)ncc1C(F)(F)F | –
134 | Not Active | FC(F)(F)c1ccc(Nc2ccnc3nc(-c4ncncc4C(F)(F)F)ccc23)nc1 | –
8.4 | – | FC(F)(F)c1ccc(Nc2ccnc3nc(-c4nnccc4C(F)(F)F)ccc23)nc1 | IC50 ([2]; read-out: IC50): 7.1 nM
